ChEMBL document CHEMBL4304754, “Development of α-GalCer Analogues with an α-Fluorocarbonyl Moiety as Th2-Selective Ligands of CD1d” (ACS Med Chem Lett, 2019)
Calls of active or inactive are those of the source. The rule behind the calls is not given here.

Experiments:
[1] = biological target: T1, Antigen-presenting glycoprotein CD1d (Mus musculus) (UniProt P11609+P11610); test: Binding affinity to CD1d in C57BL/6 mouse HMNC cells assessed as iNKT cells stimulation by measuring increase in IL-2 production at 25 nM incubated for 72 hrs by ELISA; type: cell-based
How it was run: (§1)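 Primary murine hepatic mononuclear cells (HMNCs), which contain iNKT cells, were incubated with each glycolipid at 25 nM for 72 h. Cytokines released into the medium were quantified by ELISA, with α-GalCer as positive control.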

[2] = biological target: T1, Antigen-presenting glycoprotein CD1d (Mus musculus); test: Binding affinity to CD1d in C57BL/6 mouse HMNC cells assessed as iNKT cells stimulation by measuring increase in Th2-type cytokine, IL-4 production at 25 nM incubated for 72 hrs by ELISA; type: cell-based; how it was run: as §1
[3] = biological target: T1, Antigen-presenting glycoprotein CD1d (Mus musculus); test: Binding affinity to CD1d in C57BL/6 mouse HMNC cells assessed as iNKT cells stimulation by measuring Th1-type cytokine, IFNgamma production at 25 nM incubated for 72 hrs by ELISA; type: cell-based; how it was run: as §1
[4] = biological target: T1, Antigen-presenting glycoprotein CD1d (Mus musculus); test: Binding affinity to CD1d in C57BL/6 mouse HMNC cells assessed as iNKT cells stimulation by measuring increase in IL17 production at 25 nM incubated for 72 hrs by ELISA; type: cell-based; how it was run: as §1
[5] = biological target: T1, Antigen-presenting glycoprotein CD1d (Mus musculus); test: Covalent binding affinity to mouse CD1d at 10 equivalent incubated for 3 hrs by coomassie blue staining based SDS-PAGE analysis; type: protein assay
How it was run: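 CD1d protein was incubated with each ligand under several reported or modified conditions. Samples were then denatured and resolved by SDS-PAGE. Gels were stained with Coomassie blue to look for covalent CD1d–ligand adduct bands alongside intact protein.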

[6] = biological target: T1, Antigen-presenting glycoprotein CD1d (Mus musculus); test: Covalent binding affinity to mouse CD1d at 5 equivalent incubated in DBPS buffer with tween 20 for 3 hrs by MALDI-TOF analysis; type: protein assay
How it was run: (§2)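 Samples of CD1d protein incubated with each ligand were analysed by MALDI-TOF mass spectrometry. The aim was to detect covalent conjugates formed between a CD1d cysteine and the ligand's α-fluorocarbonyl group.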

[7] = biological target: T1, Antigen-presenting glycoprotein CD1d (Mus musculus); test: Covalent binding affinity to mouse CD1d at 5 equivalent incubated in DBPS buffer without tween 20 for 3 hrs by MALDI-TOF analysis; type: protein assay; how it was run: as §2
[8] = biological target: T1, Antigen-presenting glycoprotein CD1d (Mus musculus); test: Covalent binding affinity to mouse CD1d at 14.6 equivalent incubated in tris buffer with tween 20 at pH 7.5 to 8 for 16 hrs by MALDI-TOF MS analysis; type: protein assay; how it was run: as §2
[9] = biological target: T1, Antigen-presenting glycoprotein CD1d (Mus musculus); test: Covalent binding affinity to mouse CD1d at 14.6 equivalent incubated in tris buffer without tween 20 at pH 7.5 to 8 for 16 hrs by MALDI-TOF MS analysis; type: protein assay; how it was run: as §2
[10] = biological target: T1, Antigen-presenting glycoprotein CD1d (Mus musculus); test: Binding affinity to CD1d in C57BL/6 mouse HMNC cells assessed as iNKT cells stimulation by measuring increase in ratio of IL-4 to IFNgamma (IL-4/IFNgamma) level at 25 nM incubated for 72 hrs by ELISA; type: cell-based

| Structure (SMILES) | Activity [1] | Activity [2] | Activity [3] | Activity [4] | Activity [5] | Activity [6] | Activity [7] | Activity [8] | Activity [9] | Activity [10] |
| --- | --- | --- | --- | --- | --- | --- | --- | --- | --- | --- |
| CCCCCCCCCCCCCC[C@@H](O)[C@@H](O)[C@H](CO[C@H]1O[C@H](CO)[C@H](O)[C@H](O)[C@H]1O)NC(=O)CCCCCCCCCCCCCCCCCCCCC(=O)CF | Active | Active | inactive | Active | inactive | inactive | inactive | inactive | inactive | Active |
| CCCCCCCCCCCCCC[C@@H](O)[C@@H](O)[C@H](CO[C@H]1O[C@H](CO)[C@H](O)[C@H](O)[C@H]1O)NC(=O)CCCCCCCCCCCCCCCCCCCC(=O)CF | Active | Active | inactive | Active | inactive | inactive | inactive | – | – | Active |
| CCCCCCCCCCCCCC[C@@H](O)[C@@H](O)[C@H](CO[C@H]1O[C@H](CO)[C@H](O)[C@H](O)[C@H]1O)NC(=O)CCCCCCCCCCCCCCCCCCC(=O)CF | Active | Active | inactive | Active | inactive | inactive | inactive | – | – | Active |
| CCCCCCCCCCCCCCCCCCCCCCCC(=O)N[C@@H](CO[C@H]1O[C@H](CO)[C@H](O)[C@H](O)[C@H]1O)[C@H](O)[C@H](O)CCCCC | – | inactive | inactive | – | – | – | – | – | – | Active |
| CCCCCCCCCCCCCC[C@@H](O)[C@@H](O)[C@H](CO[C@H]1O[C@H](CO)[C@H](O)[C@H](O)[C@H]1O)NC(=O)CCCCCCCCCCCCCCCCC(=O)CF | Active | Active | inactive | – | inactive | inactive | inactive | – | – | – |
| CCCCCCCCCCCCCC[C@@H](O)[C@@H](O)[C@H](CO[C@H]1O[C@H](CO)[C@H](O)[C@H](O)[C@H]1O)NC(=O)CCCCCCCCCCCCCCCCCC(=O)CF | Active | Active | inactive | – | inactive | inactive | inactive | – | – | Active |
| CCCCCCCCCCCCCCCCCCCCCCCCCC(=O)N[C@@H](CO[C@H]1O[C@H](CO)[C@H](O)[C@H](O)[C@H]1O)[C@H](O)[C@H](O)CCCCCCCCCCCCCC | Active | Active | – | Active | – | – | – | – | – | – |
